Assay results as given in article PMC10582660 (Clinical and Translational Science, 2023).

Molecular target: T1, OCT2 (Homo sapiens, UniProt O15244)
T1 sequence (O15244 1-555): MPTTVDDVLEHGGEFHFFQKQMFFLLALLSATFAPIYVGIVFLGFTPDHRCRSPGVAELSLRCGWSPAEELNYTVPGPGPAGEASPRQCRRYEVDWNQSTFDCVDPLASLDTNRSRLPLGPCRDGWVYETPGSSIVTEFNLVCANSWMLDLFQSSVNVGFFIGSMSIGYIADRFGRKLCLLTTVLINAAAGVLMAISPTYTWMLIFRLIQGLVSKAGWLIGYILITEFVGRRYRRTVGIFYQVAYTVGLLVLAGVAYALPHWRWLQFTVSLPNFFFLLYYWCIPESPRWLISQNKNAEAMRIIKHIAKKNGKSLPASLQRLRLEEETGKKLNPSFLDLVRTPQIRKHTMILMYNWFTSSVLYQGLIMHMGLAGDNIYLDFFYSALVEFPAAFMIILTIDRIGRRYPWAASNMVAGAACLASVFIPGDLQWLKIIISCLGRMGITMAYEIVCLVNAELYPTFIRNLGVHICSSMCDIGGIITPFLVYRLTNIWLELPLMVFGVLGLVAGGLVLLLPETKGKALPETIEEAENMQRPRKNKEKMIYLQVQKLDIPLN
Experiment: Raloxifene as a substrate for uptake transporters
Format: in vitro ADME
Details: raloxifene 1, 10 μM, 2, 20 min, two‐fold cutoff
Procedure, shortened: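 Uptake of test compound (1 and 10 μM, 2 and 20 min) measured in transporter-expressing HEK293 or MDCKII cells or inside-out membrane vesicles. Run with positive-control probe substrates and inhibitors, plus empty-vector or untransfected control cells. Fold-accumulation relative to control cells judged against a two-fold cutoff for substrate status.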

With `O=C(c1ccc(OCCN2CCCCC2)cc1)c1c(-c2ccc(O)cc2)sc2cc(O)ccc12` [Raloxifene, raloxifene, reference compound] the “fold‐accumulation” value was 0.90–1.15.
